ChEMBL document CHEMBL3875207, “New derivatives of 7-chloroquinolin-4-amine with antiprotozoal activity” (Bioorg Med Chem, 2017)

How the values were obtained:
[1] = Selectivity index, ratio of IC50 for rat L6 cells to IC50 for Trypanosoma brucei rhodesiense STIB900 bloodstream forms; type: toxicity, cell-based; settings: read-out: Ratio IC50
Method in brief: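 Ratio of L-6 cytotoxicity IC50 to T. b. rhodesiense STIB900 IC50. L-6: 4000 cells in RPMI 1640 with L-glutamine and 10% FBS, 70 h, then Alamar Blue 2 h. Trypanosomes: 4×10^3 bloodstream forms in supplemented MEM with 15% horse serum, 37°C, 5% CO2, 70 h, then Alamar Blue 2-4 h. Both read by fluorescence (ex 536/em 588 nm) over eleven 3-fold dilutions, 100 to 0.002 µg/mL.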

[2] = Cytotoxicity against rat L6 cells assessed as growth inhibition after 70 hrs by alamar blue assay; type: toxicity
Method in brief: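 4000 L-6 cells per well in RPMI 1640 with 1% L-glutamine (200 mM) and 10% FBS. Eleven 3-fold dilutions spanning 100 to 0.002 µg/mL; 70 h incubation, controls checked microscopically. Alamar Blue added for 2 h more; fluorescence ex 536/em 588 nm. IC50 by linear regression from sigmoidal dose-inhibition curves.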

[3] = test system: Plasmodium falciparum; assay: Antiplasmodial activity against chloroquine-sensitive Plasmodium falciparum NF54 infected in human RBC assessed as reduction in [3H]hypoxanthine incorporation preincubated for 48 hrs followed by [3H]hypoxanthine addition measured after 24 hrs by liquid scintillation counting method; type: functional
Method in brief: (§1)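 Erythrocytic P. falciparum in RPMI 1640 without hypoxanthine with HEPES, NaHCO3, neomycin, Albumax (5 g/L) and washed human A+ red cells at 2.5% haematocrit, 0.3% parasitaemia. Compounds from DMSO stocks (10 mg/mL) tested as eleven 3-fold dilutions, 100 to 0.002 µg/mL. Incubation at 37°C under 4% CO2/3% O2/93% N2; 3H-hypoxanthine (0.5 µCi) added at 48 h, 24 h more, scintillation counting; IC50 by linear regression from sigmoidal curves.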

[4] = Selectivity index, ratio of IC50 for rat L6 cells to IC50 for chloroquine/pyrimethamine-resistant Plasmodium falciparum K1 infected in human RBC; type: toxicity, cell-based; settings: read-out: Ratio IC50
Method in brief: (§2)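 Ratio of the IC50 in rat L-6 myoblasts to the P. falciparum IC50. L-6: 4000 cells per well, RPMI 1640 with L-glutamine and 10% FBS, 70 h, Alamar Blue 2 h, fluorescence ex 536/em 588 nm. Both use eleven 3-fold dilutions, 100 to 0.002 µg/mL.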

[5] = test system: Plasmodium falciparum; assay: Antiplasmodial activity against chloroquine/pyrimethamine-resistant Plasmodium falciparum K1 infected in human RBC assessed as reduction in [3H]hypoxanthine incorporation preincubated for 48 hrs followed by [3H]hypoxanthine addition measured after 24 hrs by liquid scintillation counting method; type: functional; method in brief: as §1
[6] = test system: Trypanosoma brucei rhodesiense; assay: Antitrypanosomal activity against Trypanosoma brucei rhodesiense STIB900 bloodstream forms isolated from patient after 70 hrs by microplate alamar blue assay; type: functional; settings: STIB900, 70 h
Method in brief: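 MEM with 25 mM HEPES, 1 g/L extra glucose, non-essential amino acids, 0.2 mM 2-mercaptoethanol, 1 mM Na-pyruvate, 15% heat-inactivated horse serum; 4×10^3 bloodstream forms per well. Eleven 3-fold dilutions, 100 to 0.002 µg/mL; 70 h, 37°C, 5% CO2. Resazurin added, further 2-4 h; fluorescence ex 536/em 588 nm. IC50 by linear regression from sigmoidal dose-inhibition curves.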

[7] = Resistance index, ratio of IC50 for chloroquine/pyrimethamine-resistant Plasmodium falciparum K1 infected in human RBC to IC50 for chloroquine-sensitive Plasmodium falciparum NF54 infected in human RBC; type: functional
Method in brief: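 Resistance index is the ratio of the IC50 against K1 to the IC50 against NF54. Both IC50s come from the 3H-hypoxanthine incorporation assay run in parallel on the two strains.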

[8] = Selectivity index, ratio of IC50 for rat L6 cells to IC50 for chloroquine-sensitive Plasmodium falciparum NF54 infected in human RBC; type: toxicity, cell-based; settings: read-out: Ratio IC50; method in brief: as §2

SMILES | selectivity ratio [1] | IC50 at 70 h [2] [nM] | IC50 [3] [nM] | selectivity ratio [4] | IC50 [5] [nM] | IC50 [6] [nM] | Ratio IC50 [7] | selectivity ratio [8]
Clc1ccc2c(NCCNCCN3CCCCCC3)ccnc2c1 | 59.5 | 76100 | 11 | 1150 | 66 | 1280 | 6 | 6920
Clc1ccc2c(NCCCN3CCCCCC3)ccnc2c1 | 25.6 | 20000 | 6.3 | 525 | 38 | 780 | 6.03 | 3170
CCN(CC)CCCC(C)Nc1ccnc2cc(Cl)ccc12 (centres undefined) [CHLOROQUINE] |  | 90900 |  |  |  |  |  | 
O=C(CN1CCCCC1)NCCNc1ccnc2cc(Cl)ccc12 | 18.5 | 23700 | 11 | 258 | 92 | 1280 | 8.36 | 2160
CN1CCN(CCNc2ccnc3cc(Cl)ccc23)CC1 | 24.2 | 16700 | 6.6 | 465 | 36 | 690 | 5.45 | 2540
CN1CCN(CC(=O)NCCNc2ccnc3cc(Cl)ccc23)CC1 | 2.08 | 38000 | 36 | 13.3 | 2870 | 18300 | 79.7 | 1060
CCCN(CCC)CC(=O)NCCNc1ccnc2cc(Cl)ccc12 | 23.4 | 22000 | 14 | 732 | 30 | 940 | 2.14 | 1570
CCCN(CCC)CCN1CCN(c2ccnc3cc(Cl)ccc23)CC1 | 53.1 | 56800 | 110 | 646 | 88 | 1070 | 0.8 | 517
O=C(CN1CCCCCC1)NCCNc1ccnc2cc(Cl)ccc12 | 50.8 | 14200 | 11 | 258 | 55 | 280 | 5 | 1290
Clc1ccc2c(N3CCN(CCN4CCCCCC4)CC3)ccnc2c1 | 15.8 | 25400 | 70 | 338 | 75 | 1610 | 1.07 | 362
Nc1nc(N)nc(Nc2ccc([As]3SCC(CO)S3)cc2)n1 (centres undefined) [MELARSOPROL] | 778 | 7780 |  |  |  |  |  | 
CN1CCN(CCCNc2ccnc3cc(Cl)ccc23)CC1 | 15.9 | 18200 | 3.1 | 586 | 31 | 1140 | 10 | 5860
O=C(CN1CCCC1)NCCNc1ccnc2cc(Cl)ccc12 | 62.7 | 46400 | 18 | 618 | 75 | 740 | 4.17 | 2580
Clc1ccc2c(NCCN3CCCCCC3)ccnc2c1 | 22.4 | 13200 | 3.3 | 827 | 16 | 590 | 4.85 | 4010
COc1cc([C@@H]2c3cc4c(cc3[C@H](O)[C@H]3COC(=O)[C@H]23)OCO4)cc(OC)c1OC [PODOFILOX] |  | 12 |  |  |  |  |  | 
CN1CCN(CC(=O)N2CCN(c3ccnc4cc(Cl)ccc34)CC2)CC1 | 39.5 | 79800 | 140 | 285 | 280 | 2020 | 2 | 570
CCCN(CCC)CC(=O)N1CCN(c2ccnc3cc(Cl)ccc23)CC1 | 48.3 | 70500 | 230 | 227 | 310 | 1460 | 1.35 | 306
CCCN(CCC)CCNc1ccnc2cc(Cl)ccc12 | 107 | 14900 | 3.3 | 1520 | 9.8 | 140 | 2.97 | 4530
